Measurements reported in ChEMBL document CHEMBL4414625, “Discovery of Second-Generation NLRP3 Inflammasome Inhibitors: Design, Synthesis, and Biological Characterization” (J Med Chem, 2019).
Active and inactive are the calls of the source. The rule behind the calls is not given here.

What was measured:
[1] = test system: Mus musculus; test: Inhibition of LPS-induced serum IL-1beta production in nlrp3-/- C57BL/6 mouse at 10 mg/kg, ip pretreated before LPS challenge and measured after […] post LPS challenge by ELISA; type: functional, organism-based
[2] = Toxicity in human hCMEC/D3 cells assessed as reduction in cell viability at 20 uM; type: cell-based; conditions: hcmec/d3, 20 µM
Method in brief: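 hCMEC/D3 cells (passage 25-35, EGM-2-based media) exposed to compound at 20 μM for 2 h; viability read by Live/Dead staining. Mean ± SEM from 3 independent experiments, ≥triplicates each.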

[3] = test system: Mus musculus; test: Inhibition of LPS-induced serum TNFalpha production in C57BL/6 mouse at 10 mg/kg, ip pretreated before LPS challenge and measured after […] post LPS challenge by ELISA; type: functional, organism-based
[4] = test system: Mus musculus; test: Inhibition of LPS-induced serum IL-1beta production in C57BL/6 mouse at 10 mg/kg, ip pretreated before LPS challenge and measured after […] post LPS challenge by ELISA; type: functional, organism-based

| SMILES | inhibition [1] | Activity [2] | inhibition [3] | inhibition [4] |
| --- | --- | --- | --- | --- |
| C#CCNS(=O)(=O)c1ccc(CCN(Cc2cc(Cl)ccc2OCCC)C(=O)Cc2ccsc2)cc1 | inactive | Non-Toxic | inactive | Active |
| CC(C)(O)c1coc(S(=O)(=O)NC(=O)Nc2c3c(cc4c2CCC4)CCC3)c1 |  |  |  | Active |
| C#CCNS(=O)(=O)c1ccc(CCN(Cc2cc(Cl)ccc2OC)C(=O)C=C)cc1 |  |  | Active | Active |
